Published values gathered from unrelated publications.
Compare with care: the assays were run in different laboratories.
Ephx2: Bifunctional epoxide hydrolase 2 (Ephx2, Mus musculus, UniProt P34914)
APC: Adenomatous polyposis coli protein (APC, Homo sapiens, UniProt P25054)
EGFR: Epidermal growth factor receptor (EGFR, Homo sapiens, UniProt P00533)
AMY1A: Alpha-amylase 1A (AMY1A, Homo sapiens, UniProt P0DUB6)

| Structure (SMILES) | target | observed | action | technique | IC50 [nM] |
| --- | --- | --- | --- | --- | --- |
| O=C(Nc1ccc(-c2cnc3ccccc3c2)cc1)C1CCN(S(=O)(=O)c2ccccc2Cl)CC1 | Ephx2 | enzyme activity | inhibitor | fluorescence | 116 |
| Cc1ccc2c(-c3cc4c(CN5CCN(Cc6ccccn6)CC5)cnc(C)c4o3)cc(=O)oc2c1 | Epidermal growth factor receptor (EGFR, Homo sapiens, UniProt P00533, C797S/L858R/T790M) | enzyme activity | inhibitor | ADP detection | 5.77 |
| CC(C)C[C@H](NC(=O)[C@H](Cc1ccc2ccccc2c1)NC(=O)[C@H](CCC(=O)O)NC(=O)c1ccnc(Cl)n1)C(=O)NC1CC1c1ccccc1 (stereo partly drawn) | APC | ligand displacement | – | FP | 4270 |
| O=C(Nc1ccc(-c2ccc3cccnc3c2)cc1)C1CCN(S(=O)(=O)c2ccccc2Cl)CC1 | Ephx2 | enzyme activity | inhibitor | fluorescence | 38.2 |
| CC(C)C[C@H](NC(=O)[C@H](Cc1ccc2ccccc2c1)NC(=O)[C@H](CCC(=O)O)NC(=O)c1cccc(C(F)(F)F)c1)C(=O)NC1CC1c1ccccc1 (stereo partly drawn) | APC | ligand displacement | – | FP | 10700 |
| Cc1c(Cc2ccccc2)c(=O)oc2c(C)c(OCC(=O)NN=Cc3ccccc3)ccc12 | EGFR | enzyme activity | inhibitor | ATP luminescence | 307 |
| CC(C)C[C@H](NC(=O)[C@H](Cc1ccc2ccccc2c1)NC(=O)[C@H](CCC(=O)O)NC(=O)c1ccccn1)C(=O)NC1CC1c1ccccc1 (stereo partly drawn) | APC | ligand displacement | – | FP | 30200 |
| O=C(Nc1ccc(-c2ccc3ccccc3n2)cc1)C1CCN(S(=O)(=O)c2ccccc2Cl)CC1 | Ephx2 | enzyme activity | inhibitor | fluorescence | 182 |
| Oc1ccc(/C=C/c2cc(O)cc(O)c2)cc1 | AMY1A | enzyme activity | inhibitor | – | > 100000 |
| COc1ccc2nc3cc(Cl)ccc3c(Nc3cc(CN4CCCC4)c(O)c(CN4CCCC4)c3)c2n1 | Palmitoyl-protein thioesterase 1 (Homo sapiens, UniProt P50897) | enzyme activity | inhibitor | – | > 125000 |
| Cc1ncc(CN2CCc3ccccc3C2)c2cc(C(=O)c3ccc4c(c3)OCCO4)oc12 | EGFR | enzyme activity | inhibitor | ADP detection | 12.9 |
| Oc1ccc([C@@H]2c3c(O)cc(O)cc3[C@@H]3c4c(cc(O)cc4[C@H]2[C@@H]2c4cc(O)cc5c4[C@@H](c4cc(O)cc(O)c4[C@H]2c2ccc(O)cc2)[C@H](c2ccc(O)cc2)O5)O[C@H]3c2ccc(O)cc2)cc1 | AMY1A | enzyme activity | inhibitor | – | 33700 |
| CC(C)C[C@H](NC(=O)[C@H](Cc1ccc2ccccc2c1)NC(=O)[C@H](CCC(=O)O)NC(=O)c1ccccc1)C(=O)NC1CC1c1ccccc1 (stereo partly drawn) | APC | ligand displacement | – | FP | 77600 |
| Cc1ncc(CN2CCN(Cc3ccccn3)CC2)c2cc(C(=O)c3ccc4c(c3)OCCO4)oc12 | EGFR | enzyme activity | inhibitor | ADP detection | 40.5 |
| O=C(Nc1ccc(-c2cccc3ncccc23)cc1)C1CCN(S(=O)(=O)c2ccccc2Cl)CC1 | Ephx2 | enzyme activity | inhibitor | fluorescence | 17.2 |
